Source: PubChem BioAssay
Most compounds without a hit are left out; they make up all but 3.9% or so of the library.
HTR2A ag – mouse Htr2a agonists via beta-arrestin recruitment, primary screen, cell-based, luminescence | CHO-K1 mHTR2A beta-arrestin complementation; percent of 30 µM serotonin response | AID 624169, 2012 | 360,000 tested, 0.66% active | activation, % at 7.6 µM;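 active = activation above a run cutoff, the mean activation of all tested compounds plus 3 SD, cut at about 14% in these data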;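 note: 0% = plate median of compound wells and 100% = 30 µM serotonin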
Target sequence (P35363 whole entry, looked up): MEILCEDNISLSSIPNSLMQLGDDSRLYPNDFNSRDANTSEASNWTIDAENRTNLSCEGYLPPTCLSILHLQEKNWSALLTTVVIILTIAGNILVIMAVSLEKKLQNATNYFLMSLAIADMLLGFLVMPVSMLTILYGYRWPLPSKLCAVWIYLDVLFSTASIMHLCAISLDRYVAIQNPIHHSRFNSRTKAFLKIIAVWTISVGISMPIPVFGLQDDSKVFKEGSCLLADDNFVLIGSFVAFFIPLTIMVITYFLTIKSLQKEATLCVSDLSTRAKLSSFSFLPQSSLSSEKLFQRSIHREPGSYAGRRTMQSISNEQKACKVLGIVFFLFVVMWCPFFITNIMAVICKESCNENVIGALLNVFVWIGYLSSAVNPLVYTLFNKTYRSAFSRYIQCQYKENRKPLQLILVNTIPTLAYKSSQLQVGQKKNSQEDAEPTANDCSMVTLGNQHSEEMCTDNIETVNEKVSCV
TAAR1 agonist – human TAAR1 agonists, primary screen, Fluo-8 calcium fluorescence, CHO RD-HGA16 cells. vehicle wells 0%, saturating PEA agonist 100%. Trace amine-associated receptor 1 (Homo sapiens), Q96RJ0. 360,000 tested, 0.99% active. activation, % at 3 µM. AID 624467, 2012;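 active = activation above the mean activation of all test compounds in the run plus 3 SD, cut at about 38% in these data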
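Benchmarks: low control DMSO, high control PEA (EC100); System: CHO RD-HGA16 cells carrying human TAAR1 plus Gα16; Detection: Fluo-8 fluorescence, 5 s baseline then 140 s kinetic read; Schedule: 17-24 h plating, Fluo-8 75 min 37 °C, 30 min RT; Read-out basis: % activation from peak over basal fluorescence ratio, DMSO-to-PEA scaled.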
CHRM1 antagonist – human M1 muscarinic receptor antagonists, primary screen, CHO-K1 cells, Fluo-8 calcium fluorescence, 1536-well. Muscarinic acetylcholine receptor M1 (Homo sapiens), P11229. CHO-K1 hM1, ACh EC80 antagonist. inhibition, % at 3 µM. 360,000 tested, 1.3% active. AID 588852, 2011;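 active = percent inhibition above its own plate's cutoff, namely the mean of that plate's compound wells plus 3 SD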;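 note: peak over basal fluorescence ratio during 140 s after agonist addition; 0% = ACh EC80 plus DMSO and 100% = DMSO alone without agonist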
TAAR1 antag – human TAAR1 antagonists, primary screen, Fluo-8 calcium fluorescence, CHO RD-HGA16 cells; Trace amine-associated receptor 1 (Homo sapiens), Q96RJ0; antagonist; inhibition, % at 3 µM; 360,000 tested, 1.5% active;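 active = inhibition above a per-plate cutoff, the mean inhibition of test compounds on that plate plus 3 SD, cut at about 49% in these data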;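 note: 0% = DMSO plus EC80 beta-PEA response and 100% = DMSO alone without agonist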
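Assay system: RD-HGA16 CHO cells with stable hTAAR1 and Gα16 / Reagent: EC80 β-phenethylamine stimulus / Doses: 3 µM, single point / Timing: dye loading 75 min at 37 °C, then 30 min room temperature / Measured by: Fluo-8 intracellular calcium dye fluorescence, real-time kinetic reads / Controls: vehicle wells and EC80 agonist wells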
CHRM1 agonist – human M1 muscarinic receptor agonists, primary screen, Fluo-8 calcium fluorescence, CHO-K1 cells, HTS. Muscarinic acetylcholine receptor M1 (Homo sapiens), P11229. CHO-K1 hM1, agonist mode; 0% DMSO, 100% acetylcholine EC100. activation, % at 3 µM. 360,000 tested, 0.33% active. AID 588814, 2011;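 active = activation above the run's mean compound activation plus 3 SD, cut at about 16% in these data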;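 note: peak over basal fluorescence ratio within a 140 s kinetic read after compound addition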
M1 PAM – human M1 muscarinic receptor positive allosteric modulators, primary screen, CHO-K1 cells, Fluo-8 calcium fluorescence, 1536-well | CHO-K1 hM1, ACh EC20; 0% = ACh EC20, 100% = maximal ACh | 360,000 tested, 0.088% active | activation, % at 3 µM; in the data active = activation above about 19%, passing the limit was not always enough
TAAR1 ag conf – human TAAR1 agonists, retest of hits, confirmation, Fluo-8 calcium fluorescence, CHO RD-HGA16 cells | shares compounds with TAAR1 agonist | scaled: DMSO 0%, maximal phenethylamine 100% | activation, % at 3 µM | 2,400 tested, 82% active;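 active = activation above a cutoff set at the run's mean compound activation plus 3 SD, cut at about 39% in these data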
Ga16 nonsel ag – nonselective calcium mobilization agonists, CHO-Ga16 cells, counter-screen for hTAAR1 agonist project, cell-based, fluorescence, CHO-Ga16 parental line; shares compounds with TAAR1 agonist; Fluo-8 calcium fluorescence; normalized to maximal ATP response, DMSO zero; activation, % at 3 µM; 2,400 tested, 50% active; AID 651787, 2012;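 active = activation above the run cutoff, the mean activation over all tested wells plus 3 SD, cut at about 12% in these data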;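 note: 0% = DMSO wells and 100% = maximal ATP response on the peak over basal ratio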
TAAR1 desens – TAAR1 desensitization by agonist hits, confirmation, counter-screen for TAAR1 agonist project, cell-based, fluorescence, tachyphylaxis; shares compounds with TAAR1 agonist; CHO RD-HGA16 hTAAR1, Fluo-8 calcium, beta-PEA response inhibition; inhibition, % at 3 µM; 2,400 tested, 46% active; AID 651951, 2012;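 active = inhibition above the run cutoff, the mean inhibition of all test compounds plus 3 SD, cut at about 49% in these data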;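 note: beta-PEA stimulus applied at its EC80; loss of beta-PEA calcium signal after compound pretreatment read as receptor desensitization; 0% = DMSO with beta-PEA at EC80 and 100% = DMSO alone without agonist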
Ga16 nonsel ant – inhibition of ATP-evoked calcium response in CHO-Ga16 cells, counter-screen for TAAR1 agonist project, cell-based, fluorescence | shares compounds with TAAR1 agonist | CHO-Ga16 ATP-induced calcium, Fluo-8 fluorescence | inhibition, % at 3 µM | 2,400 tested, 39% active | AID 651952, 2012;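 active = inhibition above the plate's mean compound inhibition plus 3 SD, computed per plate, cut at about 22% in these data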;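 note: 0% = EC80 ATP with DMSO and 100% = DMSO wells without ATP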
* = called active by the depositor; nt = no result given.

SMILES	HTR2A ag	TAAR1 agonist	CHRM1 antagonist	TAAR1 antag	CHRM1 agonist	M1 PAM	TAAR1 ag conf	Ga16 nonsel ag	TAAR1 desens	Ga16 nonsel ant
CC1OC(NCCc2ccccc2)C(O)C(O)C1O (configuration not stated)	2	nt	-9	nt	-1	3	nt	0	nt	2
Cc1ccc(Cn2nc(C)c(C=O)c2Cl)cc1	1	0	-5	-16	-5	7	nt	nt	nt	nt
CC(Cc1ccccc1Sc1ccccc1)N(C)C (configuration not stated)	-4	48*	98*	9	-10	-24	70*	2	12	10
CCOS(C)(=O)=O	0	1	-12	10	-2	5	nt	nt	nt	nt
O=P(OCC(F)(F)C(F)F)(N1CCCCC1)N1CCCCC1	6	7	-4	5	-2	7	nt	nt	nt	nt
COc1ccccc1Sc1ccccc1CC(C)N (configuration not stated)	-2	13	-2	10	-6	1	nt	nt	nt	nt
O=C1NC(=O)N(c2ccc(Cl)cc2)C(=O)/C1=C\c1ccc(Sc2nc3ccccc3[nH]2)o1	8	60*	-1	34	11	1	6	7	17	20
Fc1ccc(CNCCc2ccccc2)cc1	-3	49*	1	-21	-6	7	76*	15*	27	-1
Fc1ccc(CCNCc2ccccc2Cl)cc1	-1	64*	4	-18	-10	-5	62*	8	24	6
CCCCN1C(=O)NC(=O)C2(Cc3c(nc4ccccn4c3=O)N3CCc4ccccc4C32)C1=O (configuration not stated)	3	61*	1	24	12	3	90*	33*	40	11
Cn1cccc1CNCCc1ccc(F)cc1	7	49*	-7	32	-7	2	82*	9	54*	7
